According to ChEMBL document CHEMBL4346672, “Antimicrobial and KPC/AmpC inhibitory activity of functionalized benzosiloxaboroles” (Eur J Med Chem, 2019):
Converted amounts (≈) assume the structure as drawn. The source made the active and inactive calls. The calls are words filed in the database; no cut-off is given here.

Assays:
Staphylococcus aureus [1] = test: Antibacterial activity against Staphylococcus aureus ATCC 6538P assessed as diameter of zone inhibition measured after 18 hrs by CLSI disc diffusion method; assay type: functional
Summary of the method: (§1)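 Disc diffusion on Mueller-Hinton II agar. Compounds dissolved in DMSO. Strains stored at -80 °C and subcultured twice on tryptic soy agar before testing. Inhibition zones read after 35 °C, 18 h.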

Pseudomonas aeruginosa [2] = test: Antibacterial activity against Pseudomonas aeruginosa ATCC 27853 measured after 18 hrs by CLSI broth dilution method; assay type: functional; details: ATCC 27853, 18 h
Summary of the method: (§2)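 Broth MIC in Mueller-Hinton II broth following CLSI, compounds dissolved in DMSO. Strains subcultured twice on tryptic soy agar before testing. Growth read after 35 °C, 18 h.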

Serratia marcescens = test: Antibacterial activity against Serratia marcescens ATCC 13880 measured after 18 hrs by CLSI broth dilution method; assay type: functional; details: ATCC 13880, 18 h; summary of the method: as §2
Candida parapsilosis = test: Antifungal activity against Candida parapsilosis ATCC 22019 assessed as decrease in fungal cell growth at 0.78 to 12.5 mg/L incubated for 24 hrs by CLSI broth dilution method; assay type: functional; details: Lodderomyces parapsilosis, ATCC 22019, 24 h
Summary of the method: (§3)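 Yeast broth dilution in RPMI 1640 with 2% glucose, compounds in DMSO. Yeasts pre-grown on Sabouraud dextrose agar. Growth read after 35 °C, 24 h.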

Pichia kudriavzevii [3] = test: Antifungal activity against Candida krusei ATCC 6258 assessed as decrease in fungal cell growth at 0.78 to 12.5 mg/L incubated for 24 hrs by CLSI broth dilution method; assay type: functional; details: ATCC 6258, 24 h; summary of the method: as §3
Candida albicans = test: Antifungal activity against Candida albicans ATCC 90028 assessed as diameter of zone inhibition incubated for 24 hrs by CLSI disc diffusion method; assay type: functional
Summary of the method: (§4)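 Yeast disc diffusion on Mueller-Hinton agar supplemented with 2% glucose and 0.5 mg/L methylene blue. Compounds in DMSO. Yeasts subcultured on Sabouraud dextrose agar before testing. Zones read after 35 °C, 24 h.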

Pichia kudriavzevii [4] = test: Antifungal activity against Candida krusei ATCC 6258 assessed as diameter of zone inhibition incubated for 24 hrs by CLSI disc diffusion method; assay type: functional; summary of the method: as §4
Enterococcus faecium = test: Antibacterial activity against Enterococcus faecium ATCC 6057 measured after 18 hrs by CLSI broth dilution method; assay type: functional; details: ATCC 6057, 18 h; summary of the method: as §2
Enterococcus faecalis = test: Antibacterial activity against Enterococcus faecalis ATCC 29212 assessed as diameter of zone inhibition measured after 18 hrs by CLSI disc diffusion method; assay type: functional; summary of the method: as §1
Klebsiella pneumoniae [5] = test: Antibacterial activity against Klebsiella pneumoniae ATCC 13883 measured after 18 hrs by CLSI broth dilution method; assay type: functional; details: ATCC 13883, 18 h; summary of the method: as §2
Proteus mirabilis = test: Antibacterial activity against Proteus mirabilis ATCC 12453 measured after 18 hrs by CLSI broth dilution method; assay type: functional; details: ATCC 12453, 18 h; summary of the method: as §2
[6] = test system: Bordetella bronchiseptica; test: Antibacterial activity against Bordetella bronchiseptica ATCC 4617 measured after 18 hrs by CLSI broth dilution method; assay type: functional; details: ATCC 4617, 18 h; summary of the method: as §2
Acinetobacter baumannii = test: Antibacterial activity against Acinetobacter baumannii ATCC 19606 measured after 18 hrs by CLSI broth dilution method; assay type: functional; details: ATCC 19606, 18 h; summary of the method: as §2
[7] = test system: Stenotrophomonas maltophilia; test: Antibacterial activity against Stenotrophomonas maltophilia ATCC 13637 assessed as diameter of zone inhibition measured after 18 hrs by CLSI disc diffusion method; assay type: functional; summary of the method: as §1
Burkholderia cepacia = test: Antibacterial activity against Burkholderia cepacia ATCC 25416 assessed as diameter of zone inhibition measured after 18 hrs by CLSI disc diffusion method; assay type: functional; summary of the method: as §1
Escherichia coli = test: Antibacterial activity against Escherichia coli ATCC 25922 assessed as fold reduction of MIC in presence of efflux pump inhibitor PAbetaN incubated for 18 hrs by CLSI broth microdilution method; assay type: functional
Summary of the method: (§5)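 MICs determined with and without PAβN at 50 mg/L in Mueller-Hinton broth containing 1 mM MgSO₄. 2-fold serial dilutions per CLSI. Fold change taken from the paired MICs after 35 °C, 18 h.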

[8] = test system: Stenotrophomonas maltophilia; test: Antibacterial activity against Stenotrophomonas maltophilia ATCC 13637 assessed as fold reduction of MIC in presence of efflux pump inhibitor PAbetaN incubated for 18 hrs by broth microdilution method; assay type: functional; summary of the method: as §5
[9] = test system: Klebsiella pneumoniae 700603; test: Inhibition of extended-spectrum beta lactamase in Klebsiella pneumoniae ATCC 700603 assessed as potentiation of ceftazidime-induced antibacterial activity by measuring diameter of zone inhibition at 0.3 mg incubated for 18 hrs in presence of 10 ug ceftazidime by CLSI disc diffusion method (Rvb=13 mm)
Summary of the method: (§6)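 EUCAST ESBL combination disc test on Mueller-Hinton agar. Zones were compared between a ceftazidime or cefotaxime disc alone and the same disc plus agent at 0.3 mg per disc. Clavulanic acid discs at 0.01 mg per disc served as reference. Plates were incubated at 35 °C for 18 h. A difference of at least 5 mm was counted as inhibition.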

[10] = test system: Klebsiella pneumoniae 700603; test: Inhibition of extended-spectrum beta lactamase in Klebsiella pneumoniae ATCC 700603 assessed as potentiation of cefotaxime-induced antibacterial activity by measuring diameter of zone inhibition at 0.3 mg incubated for 18 hrs in presence of 10 ug cefotaxime by CLSI disc diffusion method (Rvb=19 mm); summary of the method: as §6
Klebsiella pneumoniae [11] = test: Inhibition of beta lactamase KPC-2 in Klebsiella pneumoniae 75 assessed as potentiation of ceftazidime-induced antibacterial activity by measuring ceftazidime MIC at 16 mg/L incubated for 18 hrs by broth dilution method (reference value: […] mg/L)
Pseudomonas aeruginosa [12] = test: Inhibition of beta lactamase AmpC in Pseudomonas aeruginosa 700 assessed as potentiation of ceftazidime-induced antibacterial activity by measuring ceftazidime MIC at 16 mg/L incubated for 18 hrs by broth dilution method (reference value: >[…] mg/L)
Klebsiella pneumoniae [13] = test: Inhibition of beta lactamase KPC-3 in Klebsiella pneumoniae 81 assessed as potentiation of meropenem-induced antibacterial activity by measuring meropenem MIC at 16 mg/L incubated for 18 hrs by broth dilution method (reference value: […] mg/L)
[14] = Cytotoxicity against human MRC5 cells assessed as cell viability at 2 ug/ml incubated for 72 hrs by MTT assay; assay type: cell-based; details: read-out: Activity
Summary of the method: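 MRC-5 pd30 human fibroblasts grown in MEM with 10% FBS, 2 mM L-glutamine, penicillin/streptomycin and 1% non-essential amino acids at 37 °C, 5% CO2. Exponentially growing cells trypsinized and seeded at 8×10^3 cells/well, then dosed 18 h later with 2-fold dilutions (0.5% DMSO final) for 72 h. MTT (1 mg/ml final) added for 1 h at 37 °C, formazan dissolved in DMSO, OD read at 570 nm. Four replicates, expressed as % viable versus control.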

Klebsiella pneumoniae [15] = details: ATCC 13883
Staphylococcus aureus [16] = test: Bactericidal activity against Staphylococcus aureus ATCC 6538P measured after 18 hrs by CLSI broth dilution method; assay type: functional
Summary of the method: (§7)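 Strains stored at -80 °C and subcultured twice on tryptic soy agar before testing. Compounds dissolved in DMSO. […] MBC then determined per CLSI recommendations.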

[17] = test system: Staphylococcus epidermidis; test: Bactericidal activity against Staphylococcus epidermidis ATCC 12228 measured after 18 hrs by CLSI broth dilution method; assay type: functional; details: ATCC 12228, 18 h; summary of the method: as §7

| Structure (SMILES) | diameter of the inhibition zone (DIZ) (Staphylococcus aureus [1]) [mm] | MIC (Pseudomonas aeruginosa [2]) [µg/mL] | MIC (Serratia marcescens) [µg/mL] | MIC (Candida parapsilosis) [µg/mL] | MIC (Pichia kudriavzevii [3]) [µg/mL] | diameter of the inhibition zone (DIZ) (Candida albicans) | diameter of the inhibition zone (DIZ) (Pichia kudriavzevii [4]) | MIC (Enterococcus faecium) [µg/mL] | diameter of the inhibition zone (DIZ) (Enterococcus faecalis) | MIC (Klebsiella pneumoniae [5]) [µg/mL] | MIC (Proteus mirabilis) [µg/mL] | MIC [6] [µg/mL] | MIC (Acinetobacter baumannii) [µg/mL] | diameter of the inhibition zone (DIZ) [7] [mm] | diameter of the inhibition zone (DIZ) (Burkholderia cepacia) | fold change (FC) (Escherichia coli) | fold change (FC) [8] | inhibition zone (IZ) [9] [mm] | inhibition zone (IZ) [10] [mm] | MIC (Klebsiella pneumoniae [11]) [µg/mL] | other results |
| --- | --- | --- | --- | --- | --- | --- | --- | --- | --- | --- | --- | --- | --- | --- | --- | --- | --- | --- | --- | --- | --- |
| C[Si]1(C)OB(O)c2ccc(F)c(F)c21 | 32 | > 400 | > 400 | 12.5 (≈ 58.4 µM) | 100 (≈ 467 µM) | 15 mm | 17 mm | 100 (≈ 467 µM) | inactive | > 400 | > 400 | > 400 | 200 (≈ 934 µM) | 13 | inactive | 32 | 16 | 13 | 19 | > 64 | MIC (Pseudomonas aeruginosa [12]): > 64 µg/mL; MIC (Klebsiella pneumoniae [13]): 8 µg/mL; viability at 72 h, 2 ug/ml [14]: 113%; DIZ (Klebsiella pneumoniae [15]): inactive |
| C[Si]1(C)OB(O)c2c(F)c3c(c(F)c21)B(O)OC3 | 30 | > 400 | 400 (≈ 1480 µM) | > 400 | > 400 | inactive | inactive | 25 (≈ 92.6 µM) | 28 mm | 200 (≈ 741 µM) | 200 (≈ 741 µM) | 100 (≈ 371 µM) | 400 (≈ 1480 µM) | 15 | 23 mm | 8 | 8 | 13 | 19 | 64 | MIC (Pseudomonas aeruginosa [12]): > 64 µg/mL; MIC (Klebsiella pneumoniae [13]): 16 µg/mL; DIZ (Klebsiella pneumoniae [15]): inactive |
| C[Si]1(C)OB(O)c2ccc(B(O)O)cc21 | 14 | > 400 | > 400 | 200 (≈ 901 µM) | 400 (≈ 1800 µM) | inactive | inactive | 200 (≈ 901 µM) | inactive | > 400 | > 400 | > 400 | > 400 | 12 | inactive | 8 | 8 | 13 | 19 | 64 | MBC (Staphylococcus aureus [16]): 200 µg/mL (≈ 901 µM); MBC [17]: 100 µg/mL (≈ 451 µM); MIC (Pseudomonas aeruginosa [12]): 32 µg/mL; MIC (Klebsiella pneumoniae [13]): 4 µg/mL; viability at 72 h, 2 ug/ml [14]: 124%; DIZ (Klebsiella pneumoniae [15]): inactive |
| C[Si]1(C)OB(O)c2c(F)c(F)c(F)c(F)c21 | 17 | > 400 | > 400 | 50 (≈ 200 µM) | 200 (≈ 800 µM) | 15 mm | 13 mm | 200 (≈ 800 µM) | 11 mm | > 400 | 400 (≈ 1600 µM) | 100 (≈ 400 µM) | 400 (≈ 1600 µM) | 25 | inactive | 32 | 16 | 13 | 19 | 64 | MIC (Pseudomonas aeruginosa [12]): > 64 µg/mL; MIC (Klebsiella pneumoniae [13]): 16 µg/mL; DIZ (Klebsiella pneumoniae [15]): inactive |
| C[Si]1(C)OB(O)c2cc3c(c(F)c21)COB3O | 20 | > 400 | > 400 | 50 (≈ 198 µM) | > 400 | inactive | inactive | 50 (≈ 198 µM) | 18 mm | > 400 | > 400 | 200 (≈ 794 µM) | > 400 | 14 | inactive | 16 | 16 | 13 | 19 | > 64 | MBC (Staphylococcus aureus [16]): 400 µg/mL (≈ 1590 µM); MBC [17]: 400 µg/mL (≈ 1590 µM); MIC (Pseudomonas aeruginosa [12]): > 64 µg/mL; MIC (Klebsiella pneumoniae [13]): 8 µg/mL; viability at 72 h, 2 ug/ml [14]: 116%; DIZ (Klebsiella pneumoniae [15]): inactive |
